This note sets out measurements from PubChem BioAssay.

Activity calls are given as the source filed them. Rule as the data show it, unless noted: active = inhibition above about 30%; inactive = the rest.

Test [1] in a line: reducers of endogenous Her2 protein level, primary screen, SKBR3 breast tumor cells, AlphaScreen, ATP viability (AID 461;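 active = Her2 level under about 52% in both replicate screens, with viability over 70% of control, limit read from the data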;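 as to Her2 level: lower value means less Her2 protein in the cells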;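 as to viability: percent of carrier control wells set as 100% viability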). The note with it: 18-24 h, measured here: SKBR3 viability, ATP luminescence, at 10 µM.
Test [2] addresses Receptor tyrosine-protein kinase erbB-2 (Homo sapiens) (UniProt P04626). Described as above. Conditions: 18-24 h, at 10 µM, stronger effect = lower value.
The nature of test [3]: SK-BR-3 cell growth inhibitors, pilot screen, 24 h, human (AID 572;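 active = viability at or below 10% of carrier control in both of two separate runs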;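 also: compound exposure lasted between 18 and 24 h rather than exactly 24 h; 100% = carrier-treated control wells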). Conditions: SK-BR-3 viability, CellTiter-Glo luminescence, at 10 µM, stronger effect = lower value. (In ATP-based viability assays light output follows the ATP content of the culture.)
Test [4] can be described thus: HUVEC growth inhibition – cell-based, human, primary screen (AID 575;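 active = viability at or below 30% in both replicate assays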;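 also: 100% = median of untreated cell wells with 0.1% DMSO on each plate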). Conditions: HUVEC proliferation, CellTiter-Glo luminescence, 72 h; at 10 µM; stronger effect = lower value. In short, it runs like this: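 Timing: 72 h treatment at 37 °C; material: HUVEC primary cells; technique: CellTiter-Glo luminescence measuring cellular ATP; controls: vehicle and MePR control wells; measure: percent of median DMSO-control luminescence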

Test [5] in a line: growth inhibitors of H69AR lung tumor, primary screen, human, duplicate replicates (AID 580;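 active = viability at or under a set limit in both replicates, limit being median viability minus 3 SD, cut at about 48% in these data, passing the limit was not always enough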;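 also: 100% = mean luminescence of untreated wells and 0% = no signal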). The note with it: H69AR lung tumor cells viability, ATP luminescence, 72 h; at 10 µM; stronger effect = lower value.
Test [6] can be described thus: reversal of MRP1-mediated doxorubicin resistance, pilot screen, H69AR cells, doxorubicin co-treatment (AID 601;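 active = viability loss from added drug above about 55%, and viability with drug at most 40%, in both replicates, limit read from the data, passing the limit was not always enough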). Conditions: CellTiter-Glo, 72 h, at 10 µM; for differential viability (reversal): stronger effect = higher value.
Test [7] can be described thus: 384-well plate pilot, post-Golgi transport modulator project, inhibition of yeast transport mutant growth (AID 636; in the data active = inhibition above about 31%). Conditions: absorbance 615 nm, about 18 h, stronger effect = higher value.
A short description of test [8]: growth suppression of yeast trafficking mutant, preliminary HTS, modulators of trafficking downstream of Golgi apparatus project, 1536-format plate, OD 615 nm (AID 637). The note with it: yeast transport mutant growth, absorbance 615 nm, 18 h; stronger effect = higher value.
[9] abbreviates: H69AR cells + 2 uM doxorubicin, measured here: viability with 2 uM doxorubicin, stronger effect = lower value.
The mark [10] stands for this setting: H69AR cells, compound alone cytotoxicity.

Receptor tyrosine-protein kinase erbB-2 (Homo sapiens), sequence (P04626 whole entry, looked up): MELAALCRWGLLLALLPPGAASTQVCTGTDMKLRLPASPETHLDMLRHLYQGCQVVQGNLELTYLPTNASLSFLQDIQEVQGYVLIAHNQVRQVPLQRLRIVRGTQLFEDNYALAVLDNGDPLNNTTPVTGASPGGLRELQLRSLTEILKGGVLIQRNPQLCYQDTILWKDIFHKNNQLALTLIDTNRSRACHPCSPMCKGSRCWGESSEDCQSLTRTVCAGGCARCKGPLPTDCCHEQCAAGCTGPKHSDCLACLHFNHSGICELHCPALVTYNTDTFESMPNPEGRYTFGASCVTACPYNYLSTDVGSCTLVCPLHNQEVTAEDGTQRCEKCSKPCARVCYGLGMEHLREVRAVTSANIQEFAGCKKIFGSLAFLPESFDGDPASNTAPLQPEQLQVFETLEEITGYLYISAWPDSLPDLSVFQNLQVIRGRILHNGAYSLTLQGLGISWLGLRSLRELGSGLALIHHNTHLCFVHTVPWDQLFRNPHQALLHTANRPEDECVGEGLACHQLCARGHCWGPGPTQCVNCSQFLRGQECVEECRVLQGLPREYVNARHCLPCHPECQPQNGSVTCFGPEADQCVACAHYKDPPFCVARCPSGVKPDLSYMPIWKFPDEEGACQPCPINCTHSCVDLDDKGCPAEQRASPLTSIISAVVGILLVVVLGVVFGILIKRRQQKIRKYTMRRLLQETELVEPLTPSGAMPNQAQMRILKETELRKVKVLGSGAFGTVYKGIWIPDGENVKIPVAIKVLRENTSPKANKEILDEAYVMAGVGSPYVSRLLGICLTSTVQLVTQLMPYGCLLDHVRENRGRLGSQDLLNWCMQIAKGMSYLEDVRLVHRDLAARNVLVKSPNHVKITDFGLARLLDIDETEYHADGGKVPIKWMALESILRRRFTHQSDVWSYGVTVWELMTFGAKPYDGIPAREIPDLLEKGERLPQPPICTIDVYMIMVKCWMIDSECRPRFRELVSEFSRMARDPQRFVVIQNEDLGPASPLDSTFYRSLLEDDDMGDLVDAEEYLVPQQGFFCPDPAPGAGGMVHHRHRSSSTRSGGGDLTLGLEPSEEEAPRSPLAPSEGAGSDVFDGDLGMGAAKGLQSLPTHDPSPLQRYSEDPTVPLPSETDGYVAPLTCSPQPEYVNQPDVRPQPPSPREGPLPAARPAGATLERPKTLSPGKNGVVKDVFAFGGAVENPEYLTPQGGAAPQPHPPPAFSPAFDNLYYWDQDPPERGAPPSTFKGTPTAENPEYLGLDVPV

For the compound `O=C(NCc1ccco1)c1cc2n(n1)C(C(F)(F)F)CC(c1ccc(F)cc1)N2` (stereo not given), the viability in test [1] was 120%; in test [3], 120% (inactive); in test [4], 67.1% (inactive); in test [5] it was 86.8% (inactive); in test [6] (setting [9]) it was 82.9%; in test [6] (setting [10]), 86.8%. The Her2 level in test [2] is 106% (inactive). Also, the differential viability (reversal) in test [6] (H69AR cells + 2 uM doxorubicin) was 3.92% (inactive). Besides, the figures for the inhibition in test [7] and in test [8] were -4.8% (inactive) and -4.68% (inactive), respectively.
Consider `COc1ccc(S(=O)(=O)NCC(=O)N(CC(=O)NCC2CCCO2)c2ccccc2C)cc1` (stereo not given), for which the viability in test [1] is 123%; in test [3] it was 123% (inactive); in test [4], 107% (inactive); in test [5] it was 83.4% (inactive); in test [6] (setting [9]) it was 76.4%; in test [6] (setting [10]) it was 83.4%. Further, the Her2 level in test [2] was 82% (inactive). Further, the differential viability (reversal) in test [6] (H69AR cells + 2 uM doxorubicin) is 7.01% (inactive). Also, the inhibition in test [7] was -3.73% (inactive); in test [8], -0.32% (inactive).
On to `COc1ccc(-n2ncc3c(NCc4ccccn4)ncnc32)cc1`, for which the viability was 98.5% in test [1]; 98.5% (inactive) in test [3]; 102% (inactive) in test [4]; 90.5% (inactive) in test [5]; 87% in test [6] (setting [9]); 90.5% in test [6] (setting [10]). Also, the Her2 level in test [2] was 97.5% (inactive). Further, the differential viability (reversal) in test [6] (H69AR cells + 2 uM doxorubicin) is 3.51% (inactive). In addition, the inhibition in test [7] is -1.97% (inactive); in test [8], 4.19% (inactive).
Take `CC1C(c2ccccc2)N(C)CCC12NC(=O)NC2=O` (stereo not given): the viability in test [1] is 89%; in test [3], 89% (inactive); in test [4] it was 96.9% (inactive); in test [5], 98.2% (inactive); in test [6] (setting [9]) it was 85.2%; in test [6] (setting [10]), 98.2%. The Her2 level in test [2] is 95.5% (inactive). In addition, in test [6] (H69AR cells + 2 uM doxorubicin), the differential viability (reversal) is 13% (inactive). Also, the inhibition in test [7] is -5.33% (inactive); in test [8], -9.02% (inactive).
`O=C(O)CCCC(=O)Nc1nc(-c2ccc(F)cc2)cs1`: the viability in test [1] is 97.5%; in test [3], 97.5% (inactive); in test [4] it was 83.3% (inactive); in test [5], 96.5% (inactive); in test [6] (setting [9]) it was 92.4%; in test [6] (setting [10]), 96.5%. In test [2], the Her2 level is 75.5% (inactive). Also, the differential viability (reversal) in test [6] (H69AR cells + 2 uM doxorubicin) is 4.08% (inactive). Moreover, the inhibition in test [7] was -3.95% (inactive); in test [8] it was -4.5% (inactive).
As for `Cc1cc(C(=O)OCC(=O)N2c3ccccc3CC2C)c(C)o1` (stereo not given), the viability in test [1] is 90.5%; in test [3], 90.5% (inactive); in test [4] it was 101% (inactive); in test [5], 100% (inactive); in test [6] (setting [9]) it was 90.8%; in test [6] (setting [10]) it was 100%. Besides, the Her2 level in test [2] was 86.5% (inactive). The differential viability (reversal) in test [6] (H69AR cells + 2 uM doxorubicin) is 9.63% (inactive). Moreover, the inhibition is -4.05% (inactive) in test [7] and -4.75% (inactive) in test [8].
For the compound `CCn1c(SCc2nc3ccccc3c(=O)[nH]2)nnc1-c1cccnc1`, the viability in test [1] was 84.5%; in test [3], 84.5% (inactive); in test [4], 104% (inactive); in test [5] it was 95.2% (inactive); in test [6] (setting [9]), 90.9%; in test [6] (setting [10]) it was 95.2%. In addition, the Her2 level in test [2] was 98% (inactive). The differential viability (reversal) in test [6] (H69AR cells + 2 uM doxorubicin) is 4.33% (inactive). The inhibition in test [7] was -0.13% (inactive); in test [8], -0.16% (inactive).
With `Nn1c(CSc2nc3ccccc3o2)nnc1CSc1nc2ccccc2o1`, the viability in test [1] was 86%; in test [3], 86% (inactive); in test [4] it was 115% (inactive); in test [5], 103% (inactive); in test [6] (setting [9]) it was 78.6%; in test [6] (setting [10]), 103%. The Her2 level in test [2] was 94.5% (inactive). In test [6] (H69AR cells + 2 uM doxorubicin), the differential viability (reversal) is 24.1% (inactive). Further, the values for the inhibition in test [7] and in test [8] were -4.4% (inactive) and -1.8% (inactive), respectively.
With `CCc1nc(N)c(C#N)c(-c2ccc(OC)c(OC)c2)c1C`, the viability in test [1] was 98.5%; in test [3], 98.5% (inactive); in test [4], 91.4% (inactive); in test [5], 87.2% (inactive); in test [6] (setting [9]), 78.1%; in test [6] (setting [10]), 87.2%. For the same compound, in test [2], the Her2 level was 93% (inactive). Further, the differential viability (reversal) in test [6] (H69AR cells + 2 uM doxorubicin) is 9.15% (inactive). Moreover, the inhibition in test [7] was -6.93% (inactive); in test [8] it was 3.33% (inactive).
For the compound `COc1ccc(-c2cc(C(F)F)n3ncc(C(=O)NCC4CCCO4)c3n2)cc1` (stereo not given), the viability in test [1] was 92%; in test [3], 92% (inactive); in test [4] it was 82.7% (inactive); in test [5], 73.6% (inactive); in test [6] (setting [9]) it was 77.2%; in test [6] (setting [10]), 73.6%. Further, the Her2 level in test [2] is 89% (inactive). The differential viability (reversal) in test [6] (H69AR cells + 2 uM doxorubicin) was -3.58% (inactive). Also, the inhibition in test [7] is -0.79% (inactive); in test [8], 4.35% (inactive).
With `N#Cc1nc(COc2ccc(Br)cc2)oc1N1CCCC1`, the viability is 99% in test [1]; 99% (inactive) in test [3]; 89.4% (inactive) in test [4]; 87.5% (inactive) in test [5]; 86.7% in test [6] (setting [9]); 87.5% in test [6] (setting [10]). For the same compound, the Her2 level in test [2] was 90% (inactive). Also, the differential viability (reversal) in test [6] (H69AR cells + 2 uM doxorubicin) was 0.745% (inactive). Further, the inhibition is -7.07% (inactive) in test [7] and 0.66% (inactive) in test [8].
For the compound `COc1cccc(C(=O)Nc2ncc3c(n2)CC(C)CC3=O)c1` (stereo not given), the viability was 97.5% in test [1]; 97.5% (inactive) in test [3]; 107% (inactive) in test [4]; 109% (inactive) in test [5]; 100% in test [6] (setting [9]); 109% in test [6] (setting [10]). Also, in test [2], the Her2 level was 88.5% (inactive). Also, the differential viability (reversal) in test [6] (H69AR cells + 2 uM doxorubicin) is 9.34% (inactive). Moreover, the inhibition is -2.16% (inactive) in test [7] and 2.22% (inactive) in test [8].
Turning to `COCCn1c(-c2ccc(OC)c(OC)c2)nc2ccccc21`, the viability in test [1] is 93%; in test [3], 93% (inactive); in test [4], 105% (inactive); in test [5], 95.8% (inactive); in test [6] (setting [9]), 91%; in test [6] (setting [10]), 95.8%. In addition, the Her2 level in test [2] is 108% (inactive). In addition, the differential viability (reversal) in test [6] (H69AR cells + 2 uM doxorubicin) is 4.81% (inactive). The inhibition in test [7] was -4.67% (inactive); in test [8], -5.81% (inactive).
As to `O=C(Nc1ccc(Cc2ccc(NC(=O)N3CCOCC3)cc2)cc1)N1CCOCC1`, the viability was 97% in test [1]; 97% (inactive) in test [3]; 90.1% (inactive) in test [4]; 98.5% (inactive) in test [5]; 82.8% in test [6] (setting [9]); 98.5% in test [6] (setting [10]). Further, the Her2 level in test [2] was 94% (inactive). Besides, the differential viability (reversal) in test [6] (H69AR cells + 2 uM doxorubicin) is 15.7% (inactive). Further, the inhibition was -4.87% (inactive) in test [7] and -1.17% (inactive) in test [8].

The viability is a read-out of living cells in per cent, often relative to untreated cells. What is called inhibition is the relative decrease from the control value, in per cent.
